Results from article PMC11931292 (Drug Design, Development and Therapy, 2025).

Legend:
In vitro drug release = type: physicochemical; settings: within 9 hours
BCG within RAW264.7 = assay: Intracellular inhibition, CFU assay in infected RAW264.7 cells; type: cell-based; settings: 0.047 μg/mL drug, 72 hours, BCG MOI 1
How it was run: (§1)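 RAW264.7 macrophages were seeded at 1×10⁶ cells/well in 12-well plates and infected at MOI 1, for 24 h with BCG or 4 h with H37Rv. Cells were exposed to 0.047 μg/mL free drug or nanoparticles with equivalent drug for 72 h, washed three times with PBS, and lysed 10 min in PBS with 0.03% SDS. Lysates were serially diluted in 7H9, plated on 7H11, and CFU counted after 21 days at 37°C (three replicates).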

H37Rv within RAW264.7 = assay: as above; type: cell-based, Mycobacterium tuberculosis; settings: 0.047 μg/mL drug, 72 hours, H37Rv MOI 1
How it was run: as §1

[1] = Pharmacokinetics study, single intravenous injection; type: in vivo, Sprague-Dawley (SD) rats; settings: SD rats, single i.v. 10 mg/kg
How it was run: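 Male SD rats (180–220 g) were randomised to free drug or one of two nanoparticle formulations and anaesthetised with i.p. 2% sodium pentobarbital (3mg/100g). Each got a single i.v. dose of 10 mg/kg drug-equivalent. Blood was drawn by orbital bleeding at set times. Plasma was deproteinised with acetonitrile and centrifuged, and the supernatant was assayed by HPLC (C18, 30°C, 335 nm). Cmax, Tmax, t1/2, MRT and AUC0–∞ were derived.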

[2] = Organ toxicity: H&E histology and serum biochemistry; type: in vivo, SD rats; settings: fourth day after injection
How it was run: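 On day 4 after injection, animals were euthanised. Heart, kidneys, liver, lungs and spleen were excised, rinsed in saline to remove blood, fixed in 4% paraformaldehyde for 72 h, and stained with hematoxylin and eosin.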

CO[C@H]1/C=C/O[C@@]2(C)Oc3c(C)c(O)c4c(O)c(c(/C=N/N5CCN(C6CCCC6)CC5)c(O)c4c3C2=O)NC(=O)/C(C)=C\C=C\[C@H](C)[C@H](O)[C@@H](C)[C@@H](O)[C@@H](C)[C@H](OC(C)=O)[C@@H]1C [RPT, Rifapentine]
Cumulative release (initial burst release) (In vitro drug release): approximately 90.73% | Intracellular antibacterial activity (CFU) (BCG within RAW264.7): exhibited inhibitory effects | Intracellular antibacterial activity (CFU) (H37Rv within RAW264.7): exhibited inhibitory effects | Time the drug persisted in the system [1]: 2 days | H&E histology of heart, spleen, liver, lungs and kidneys [2]: no discernible abnormalities
